Results from ChEMBL document CHEMBL4038340, “Development of Novel Peptide-Based Michael Acceptors Targeting Rhodesain and Falcipain-2 for the Treatment of Neglected Tropical Diseases (NTDs)” (J Med Chem, 2017).
Calls of active or inactive are those of the source. The rule behind the calls is not given here.

Key:
Procathepsin L [1] = target: T1, Procathepsin L (Homo sapiens, UniProt P07711); experiment: Inhibition of human cathepsin L using Cbz-Phe-Arg-AMC as substrate after 10 mins by fluorescence assay
Target sequence in this assay (P07711 whole entry): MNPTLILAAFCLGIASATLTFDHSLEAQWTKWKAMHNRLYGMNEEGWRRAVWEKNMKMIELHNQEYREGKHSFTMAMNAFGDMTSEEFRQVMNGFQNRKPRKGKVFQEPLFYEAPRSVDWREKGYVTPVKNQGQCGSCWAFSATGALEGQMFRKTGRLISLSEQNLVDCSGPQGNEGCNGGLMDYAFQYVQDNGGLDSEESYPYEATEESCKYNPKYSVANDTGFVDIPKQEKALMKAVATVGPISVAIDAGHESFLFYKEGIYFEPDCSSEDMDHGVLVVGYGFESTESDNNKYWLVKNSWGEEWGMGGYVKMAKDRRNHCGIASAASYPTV

Falcipain 2 = target: T2, Falcipain 2 (Plasmodium falciparum, UniProt Q9N6S8); experiment: Inhibition of recombinant Plasmodium falciparum falcipain-2 expressed in Escherichia coli M15(pREP4) using Cbz-Phe-Arg-AMC as substrate by fluorescence assay
T2 sequence (Q9N6S8 whole entry): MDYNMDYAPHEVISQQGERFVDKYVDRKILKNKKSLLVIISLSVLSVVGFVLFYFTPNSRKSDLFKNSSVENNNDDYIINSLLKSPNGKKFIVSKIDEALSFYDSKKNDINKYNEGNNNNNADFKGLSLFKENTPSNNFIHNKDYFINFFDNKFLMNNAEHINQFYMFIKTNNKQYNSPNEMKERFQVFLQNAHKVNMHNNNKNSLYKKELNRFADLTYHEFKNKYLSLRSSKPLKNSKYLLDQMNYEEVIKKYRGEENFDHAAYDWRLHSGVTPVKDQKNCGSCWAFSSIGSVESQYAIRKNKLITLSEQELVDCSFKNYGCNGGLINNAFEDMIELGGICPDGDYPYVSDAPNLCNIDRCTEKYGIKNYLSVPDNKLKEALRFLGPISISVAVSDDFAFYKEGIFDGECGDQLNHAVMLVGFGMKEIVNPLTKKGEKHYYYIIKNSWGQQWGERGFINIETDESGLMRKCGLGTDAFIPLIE

[2] = tested on: Trypanosoma brucei brucei; experiment: Antiparasitic activity against bloodstream form of Trypanosoma brucei brucei 449 after 24 hrs by ATPlite assay; type: functional; details: Trypanosoma brucei, 449, 24 h
[3] = tested on: Trypanosoma brucei brucei; experiment: Effect on protein bound glutathione level in blood stream of Trypanosoma brucei brucei; type: functional
Procathepsin L [4] = target: T1, Procathepsin L; experiment: Inhibition of human cathepsin L assessed as second order rate constant using Cbz-Phe-Arg-AMC as substrate after 10 mins by fluorescence assay
Target sequence in this assay (P07711 114-333 limits assumed): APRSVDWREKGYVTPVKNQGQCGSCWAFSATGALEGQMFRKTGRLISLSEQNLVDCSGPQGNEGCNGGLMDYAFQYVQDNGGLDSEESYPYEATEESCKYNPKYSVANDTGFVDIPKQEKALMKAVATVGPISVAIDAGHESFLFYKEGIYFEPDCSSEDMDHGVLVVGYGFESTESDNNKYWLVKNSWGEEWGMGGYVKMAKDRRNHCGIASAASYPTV

[5] = tested on: Trypanosoma brucei brucei; experiment: Effect on glutathione level in blood stream of Trypanosoma brucei brucei at 3 uM after 24 hrs by HPLC analysis; type: functional
Method in brief: (§1)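 Bloodstream-form T. brucei were seeded at 1 x10^5 cells/ml and treated for 24 h, with untreated cells as control. Free thiols (GSH, T(SH)2), and free thiols plus disulfides (GSSG, TS2), were labelled with monobromobimane and quantified by HPLC. Values are mean ± SD of three independent experiments.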

[6] = Selectivity index, ratio of CC50 for human HeLa cells to EC50 for Trypanosoma brucei brucei 449 for 48 hrs; type: toxicity, cell-based; details: read-out: Ratio CC50/EC50
[7] = target: Rhodesain (Trypanosoma brucei rhodesiense) (UniProt Q95PM0); experiment: Inhibition of recombinant Trypanosoma brucei rhodesiense rhodesain expressed in Pichia pastoris assessed as first order rate constant using Cbz-Phe-Arg-AMC as substrate after 30 mins by fluorescence assay
Method in brief: (§2)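 Recombinant rhodesain with fluorogenic substrate Cbz-Phe-Arg-AMC. Preliminary screen at a fixed inhibitor concentration of 50 µM. Equal volume of DMSO served as negative control and E-64 as irreversible positive control. Active compounds went on to continuous assays at seven concentrations, from minimally to fully inhibitory, giving kinac (min-1), Ki (nM) and k2nd = kinac/Ki (M-1 min-1).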

[8] = Cytotoxicity against human HeLa cells assessed as decrease in cell viability after 48 hrs by MTT assay; type: cell-based
[9] = tested on: Trypanosoma brucei brucei; experiment: Antiparasitic activity against bloodstream form of Trypanosoma brucei brucei 449 after 48 hrs by ATPlite assay; type: functional; details: Trypanosoma brucei, 449, 48 h
Procathepsin L [10] = target: T1, Procathepsin L; experiment: Inhibition of human cathepsin L assessed as first order rate constant using Cbz-Phe-Arg-AMC as substrate after 10 mins by fluorescence assay
Target sequence in this assay (P07711 114-333 limits assumed): as above

[11] = tested on: Trypanosoma brucei brucei; experiment: Inhibition of trypanothione synthetase in blood stream of Trypanosoma brucei brucei assessed as cellular content of free trypanothione after 24 hrs by HPLC analysis; method in brief: as §1
[12] = tested on: Trypanosoma brucei brucei; experiment: Inhibition of trypanothione synthetase in blood stream of Trypanosoma brucei brucei assessed as cellular content of free trypanothione at 3 uM after 24 hrs by HPLC analysis (reference value: 340 uM); method in brief: as §1
Plasmodium falciparum = experiment: Antiparasitic activity against Plasmodium falciparum W2 after 48 hrs by YOYO-1 probe-based flow cytometry; type: functional; details: W2, 48 h
[13] = target: Rhodesain (Trypanosoma brucei rhodesiense) (UniProt Q95PM0); experiment: Inhibition of recombinant Trypanosoma brucei rhodesiense rhodesain expressed in Pichia pastoris assessed as second order rate constant using Cbz-Phe-Arg-AMC as substrate after 30 mins by fluorescence assay; method in brief: as §2
Rhodesain = Rhodesain (Trypanosoma brucei rhodesiense, UniProt Q95PM0); experiment: Inhibition of recombinant Trypanosoma brucei rhodesiense rhodesain expressed in Pichia pastoris using Cbz-Phe-Arg-AMC as substrate after 30 min by fluorescence assay
Method in brief: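 Recombinant rhodesain with fluorogenic Cbz-Phe-Arg-AMC substrate. Compounds were first screened at a fixed 50 µM, with DMSO as negative control and an irreversible clan CA cysteine-protease inhibitor as positive control. Continuous assays at seven inhibitor concentrations, from minimally to fully inhibitory, gave kinac (min-1) and Ki, with k2nd = kinac/Ki (M-1 min-1).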

[14] = target: Rhodesain (Trypanosoma brucei rhodesiense) (UniProt Q95PM0); experiment: Inhibition of recombinant Trypanosoma brucei rhodesiense rhodesain expressed in Pichia pastoris using Cbz-Phe-Arg-AMC as substrate at 50 uM after 30 mins by fluorescence assay; method in brief: as §2

Chain of Rhodesain (Q95PM0 whole entry): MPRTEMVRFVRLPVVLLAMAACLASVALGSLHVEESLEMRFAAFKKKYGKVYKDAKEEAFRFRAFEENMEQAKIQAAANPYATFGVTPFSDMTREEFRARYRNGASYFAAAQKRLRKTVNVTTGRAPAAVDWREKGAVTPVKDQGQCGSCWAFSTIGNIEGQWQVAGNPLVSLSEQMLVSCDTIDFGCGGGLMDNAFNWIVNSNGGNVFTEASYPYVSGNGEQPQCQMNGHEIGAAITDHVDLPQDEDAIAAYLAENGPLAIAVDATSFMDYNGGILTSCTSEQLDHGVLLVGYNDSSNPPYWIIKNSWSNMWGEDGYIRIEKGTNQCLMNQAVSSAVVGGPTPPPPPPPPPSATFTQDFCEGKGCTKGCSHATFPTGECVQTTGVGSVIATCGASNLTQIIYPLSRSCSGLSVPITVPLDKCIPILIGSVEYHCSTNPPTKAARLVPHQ
Chain of Rhodesain (Trypanosoma brucei rhodesiense) (Q95PM0 1-450): as the sequence (Q95PM0 whole entry) above

Row | inhibition [14] | Structure (SMILES) | Ki (Procathepsin L [1]) [nM] | IC50 (Falcipain 2) [nM] | EC50 [2] [nM] | Activity [3] | K (Procathepsin L [4]) [×10³ /M/min] | Activity [5] | selectivity ratio at 48 h [6] | Kinact [7] [min⁻¹] | CC50 at 48 h [8] [nM] | EC50 [9] [nM] | Kinact (Procathepsin L [10]) [min⁻¹] | inhibition [11] | Activity [12] [µM] | EC50 (Plasmodium falciparum) [nM] | K [13] [×10³ /M/min] | Ki (Rhodesain) [nM]
1 | – | CC(=O)/C=C/[C@H](CCc1ccccc1)NC(=O)[C@H](Cc1ccccc1)NC(=O)OCc1ccccc1 | 0.4 | 3010 | 3180 | inactive | 5750 | Dose-dependent effect | 2.6 | 0.00255 | 7900 | 2970 | 0.002 | Dose-dependent effect | 160 | 7030 | 67000 | 0.038
2 | – | CC(=O)/C=C/[C@H](CCc1ccccc1)NC(=O)[C@H](CC(C)C)NC(=O)OCc1ccccc1 | 110 | 250 | 3850 | – | 13 | – | 3 | 0.0016 | 9580 | 3200 | 0.0013 | – | – | 3160 | 3800 | 0.5
3 | – | N=C(NCCCCCCNC(=N)NC(=N)Nc1ccc(Cl)cc1)NC(=N)Nc1ccc(Cl)cc1 [CHLORHEXIDINE] | – | – | 670 | – | – | – | – | – | – | 530 | – | – | – | – | – | –
4 | – | O=C(N[C@@H](Cc1ccccc1)C(=O)N[C@H](/C=C/S(=O)(=O)c1ccccc1)CCc1ccccc1)OCc1ccc([N+](=O)[O-])cc1 | 45 | > 50000 | 5480 | – | 65 | – | – | 0.0024 | – | 4070 | 0.003 | – | – | > 10000 | 334 | 7.2
5 | – | N#C/C=C/[C@H](CCc1ccccc1)NC(=O)[C@H](Cc1ccccc1)NC(=O)OCc1ccccc1 | 240 | > 50000 | – | – | 9.3 | – | – | 0.0005 | – | – | 0.0022 | – | – | > 10000 | 12 | 46
6 | – | COC(=O)/C=C/[C@H](CCc1ccccc1)NC(=O)[C@H](CC(C)C)NC(=O)OCc1ccccc1 | 40 | 9530 | 6080 | – | 81 | – | – | 0.0038 | – | 5020 | 0.0032 | – | – | 4400 | 509 | 7.5
7 | – | COC(=O)/C=C/[C@H](CCc1ccccc1)NC(=O)[C@H](Cc1ccccc1)NC(=O)OCc1ccc([N+](=O)[O-])cc1 | 25 | > 50000 | 97200 | – | 64 | – | – | 0.0012 | – | – | 0.0016 | – | – | > 10000 | 347 | 3.6
8 | – | CC(=O)/C=C/[C@H](CCc1ccccc1)NC(=O)[C@H](CC(C)C)NC(=O)OCc1ccc([N+](=O)[O-])cc1 | 3.5 | 110 | 3230 | – | 739 | – | 3.3 | 0.0027 | 8200 | 2480 | 0.0026 | – | – | 2740 | 2970 | 0.9
9 | – | CC(=O)/C=C/[C@H](CCc1ccccc1)NC(=O)[C@H](Cc1ccccc1)NC(=O)OCc1ccc([N+](=O)[O-])cc1 | 2.2 | 780 | 6050 | – | 737 | – | – | 0.0017 | – | 4980 | 0.0016 | – | – | 7180 | 24400 | 0.074
10 | – | CC(C)C[C@H](NC(=O)OCc1ccccc1)C(=O)N[C@H](/C=C/C#N)CCc1ccccc1 | 330 | > 50000 | – | – | 3.8 | – | – | 0.001 | – | – | 0.0012 | – | – | > 10000 | 19 | 53
11 | – | CC(C)C[C@H](NC(=O)OCc1ccc([N+](=O)[O-])cc1)C(=O)N[C@H](/C=C/S(=O)(=O)c1ccccc1)CCc1ccccc1 | 250 | 1320 | – | – | 22 | – | – | 0.0043 | – | – | 0.005 | – | – | 2310 | 304 | 14
12 | – | COC(=O)/C=C/[C@H](CCc1ccccc1)NC(=O)[C@H](Cc1ccccc1)NC(=O)OCc1ccccc1 | 27 | > 50000 | 12900 | – | 153 | – | – | 0.0018 | – | 8280 | 0.004 | – | – | > 10000 | 919 | 2
13 | – | N#C/C=C/[C@H](CCc1ccccc1)NC(=O)[C@H](Cc1ccccc1)NC(=O)OCc1ccc([N+](=O)[O-])cc1 | – | > 50000 | – | – | – | – | – | 0.0004 | – | – | – | – | – | > 10000 | 0.26 | 1740
14 | – | O=C(N[C@@H](Cc1ccccc1)C(=O)N[C@H](/C=C/S(=O)(=O)c1ccccc1)CCc1ccccc1)OCc1ccccc1 | 290 | 7330 | 23700 | – | 4.4 | – | – | 0.0033 | – | 18500 | 0.0014 | – | – | > 10000 | 663 | 5
15 | inactive | CC(C)C[C@H](NC(=O)OCc1ccc([N+](=O)[O-])cc1)C(=O)N[C@H](/C=C/C#N)CCc1ccccc1 | – | > 50000 | – | – | – | – | – | – | – | – | – | – | – | > 10000 | – | –
16 | – | COC(=O)/C=C/[C@H](CCc1ccccc1)NC(=O)[C@H](CC(C)C)NC(=O)OCc1ccc([N+](=O)[O-])cc1 | 41 | 9630 | – | – | 35 | – | – | 0.0023 | – | – | 0.0014 | – | – | 3970 | 152 | 17
17 | – | CCN(CC)CCCC(C)Nc1ccnc2cc(Cl)ccc12 (stereo unspecified) [CHLOROQUINE] | – | – | – | – | – | – | – | – | – | – | – | – | – | 57 | – | –
18 | – | CC(C)C[C@H](NC(=O)[C@H]1O[C@@H]1C(=O)O)C(=O)NCCCCN=C(N)N [E-64] | 30 | 250 | – | – | 110 | – | – | 0.009 | – | – | 0.0032 | – | – | – | 261 | 35
19 | – | CC(C)C[C@H](NC(=O)OCc1ccccc1)C(=O)N[C@H](/C=C/S(=O)(=O)c1ccccc1)CCc1ccccc1 | 0.61 | 780 | 2500 | – | 1570 | – | 4.6 | 0.0028 | 12200 | 2620 | 0.0009 | – | – | 1530 | 342 | 9.1
